Data taken from ChEMBL document CHEMBL3259723, “Membrane active vancomycin analogues: a strategy to combat bacterial resistance” (J Med Chem, 2014).
Calls of active or inactive are those of the source. No cut-off for these calls is given here.

Tests used:
Enterococcus faecium [1] = test: Antibacterial activity against vancomycin-sensitive Enterococcus faecium ATCC 19634 assessed as growth inhibition by broth microdilution method; type: functional
How it was run: (§1)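 Broth microdilution per CLSI; compounds serially diluted in autoclaved water. Bacteria grown 6 h in suitable media, diluted to 10⁵ CFU/mL; compound added to bacterial suspension, incubated at 37 °C, OD600 read. Triplicate wells, experiment done at least twice; mean OD versus concentration sigmoidally fitted, MIC taken where OD equals no-bacteria control.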

Enterococcus faecium [2] = test: Antibacterial activity against vancomycin-resistant VanA phenotype of Enterococcus faecium ATCC 51559 assessed as growth inhibition by broth microdilution method; type: functional
How it was run: (§2)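 Broth microdilution per CLSI; compounds serially diluted in sterile water, added to bacteria at 10^5 CFU/mL (diluted from 6 h cultures). Incubated at 37 °C, OD600 read. Triplicate wells, experiment done at least twice. Mean OD plotted against concentration and fitted sigmoidally; MIC taken where OD matches the no-bacteria control.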

Staphylococcus aureus [3] = test: Bactericidal activity against methicillin-resistant Staphylococcus aureus ATCC 33591 assessed as log10 reduction of bacterial count at MIC measured over 24 hrs; type: functional
How it was run: (§3)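 MRSA in yeast-dextrose broth, starting inoculum 1.6 × 10^8 CFU/mL. […] Samples taken at 0, 1, 2, 3, 6 and 24 h, diluted 10-fold serially in saline and plated on yeast-dextrose agar. Colonies counted after 24 h at 37 °C; log10 CFU/mL reported.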

Staphylococcus aureus [4] = test: Antibacterial activity against methicillin-resistant Staphylococcus aureus ATCC 33591 assessed as growth inhibition by broth microdilution method; type: functional; how it was run: as §2
Staphylococcus aureus [5] = test: Bactericidal activity against methicillin-resistant Staphylococcus aureus ATCC 33591 infected in 90% human whole blood at 3.6 uM after 3 hrs; type: functional, organism-based
How it was run: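 MRSA (30 μL of 10^6 CFU/mL in 0.9% saline) mixed with compound at 3.6 μM and 270 μL fresh human whole blood. Incubated 3 h at 37 °C.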

Staphylococcus aureus [6] = test: Antibacterial activity against methicillin-resistant Staphylococcus aureus ATCC 33591 assessed as leakage of intracellular potassium ion at 10 uM measured for 10 mins by PBFI-AM dye-based spectrofluorometric analysis relative to control; type: functional
How it was run: (§4)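 Mid-log (6 h) cells washed twice and resuspended in 10 mM HEPES pH 7.2 with 0.5% glucose. Signal stabilized 60 s at RT, then 1 μM PBFI-AM added and a 2 min baseline recorded before compound.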

Enterococcus faecium [7] = test: Antibacterial activity against vancomycin-resistant VanA phenotype of Enterococcus faecium ATCC 51559 assessed as leakage of intracellular potassium ion at 10 uM measured for 10 mins by PBFI-AM dye-based spectrofluorometric analysis; type: functional, organism-based; how it was run: as §4
HeLa = test: Cytotoxicity against human HeLa cells assessed as cell survival up to 100 uM after 24 hrs by MTT assay; type: cell-based
How it was run: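 HeLa cells grown in DMEM with 10% FBS to 70–80% confluency, then exposed to serially diluted compounds for 24 h at 37 °C, 5% CO2. MTT (5 mg/mL solution) added for 3 h, formazan dissolved in DMSO, A570 read. Survival calculated relative to untreated and 10% Triton X-100 controls.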

Staphylococcus aureus [8] = test: Antibacterial activity against methicillin-resistant Staphylococcus aureus ATCC 33591 assessed as induction of membrane depolarization measured at < 3 mins by DiSC3(5) dye-based spectrofluorometric analysis; type: functional, organism-based
How it was run: (§5)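 Membrane potential assay with DiSC3(5): dye added to cells until maximal uptake, seen as a fluorescence minimum (about 10 min). Compounds then added and depolarization followed as the fluorescence increase over a further 10 min.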

Staphylococcus aureus [9] = test: Bactericidal activity against methicillin-resistant Staphylococcus aureus ATCC 33591 assessed as log10 reduction of bacterial count at 6 times MIC measured over 24 hrs; type: functional; how it was run: as §3
Staphylococcus aureus [10] = test: Antibacterial activity against methicillin-resistant Staphylococcus aureus ATCC 33591 infected in CD-1 mouse neutropenic thigh infection model assessed as reduction of bacterial burden in thigh at 12 mg/kg, iv bid administered as 12 hrs interval measured after 24 hrs; type: functional, organism-based; design: dose 12 mg/kg
How it was run: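 Neutropenic mouse thigh model: about 50 μL MRSA inoculum injected into the thigh. About 1 h later, iv treatment twice at 12 h intervals with saline, vancomycin or compound at 12 mg/kg. At 24 h, thigh homogenate dilutions plated and incubated overnight at 37 °C; titer expressed as log10 CFU/g thigh.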

[11] = Hemolytic activity in human RBC up to 1000 uM after 1 hr; type: ADME, cell-based; conditions: erythrocyte
How it was run: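 Centrifuged, supernatant A540 read. Controls: no compound and 1 vol % Triton X-100 (100% lysis); % hemolysis = (A − A0)/(Atotal − A0) × 100.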

Staphylococcus aureus [12] = test: Antibacterial activity against vancomycin-intermediate-resistant Staphylococcus aureus assessed as growth inhibition by broth microdilution method; type: functional; how it was run: as §2
Enterococcus faecium [13] = test: Antibacterial activity against vancomycin-resistant VanA phenotype of Enterococcus faecium ATCC 51559 assessed as induction of membrane depolarization measured at < 3 mins by DiSC3(5) dye-based spectrofluorometric analysis; type: functional, organism-based; how it was run: as §5
Staphylococcus aureus [14] = test: Antibacterial activity against methicillin-resistant Staphylococcus aureus ATCC 33591 assessed as induction of cytoplasmic membrane permeabilization measured within 5 mins by propidium iodide uptake assay; type: functional, organism-based
How it was run: (§6)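 Mid-log (6 h) cells harvested at 4 °C, washed and resuspended in PBS pH 7.2. Compound added to cells with 10 μM propidium iodide. Fluorescence (ex 535/em 617 nm) monitored 10 min at RT; the rise in PI fluorescence taken as inner membrane permeabilization.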

Staphylococcus aureus [15] = test: Antibacterial activity against methicillin-resistant Staphylococcus aureus ATCC 33591 assessed as growth inhibition measured after 52 serial passages; type: functional, organism-based
How it was run: (§7)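 Serial passage: the MIC assay is run against MRSA, then cells from the one-half-MIC well of the previous assay are harvested and inoculated into fresh yeast-dextrose broth for the next MIC assay after 24 h incubation. Repeated for […] passages; MIC plotted against passage number and fold increase in MIC determined.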

Enterococcus faecium [16] = test: Antibacterial activity against vancomycin-resistant VanA phenotype of Enterococcus faecium ATCC 51559 assessed as induction of cytoplasmic membrane permeabilization at 10 uM measured for 10 mins by propidium iodide uptake assay; type: functional, organism-based; how it was run: as §6
Staphylococcus aureus [17] = test: Antibacterial activity against methicillin-sensitive Staphylococcus aureus MTCC 737 assessed as growth inhibition by broth microdilution method; type: functional; how it was run: as §1
Staphylococcus aureus [18] = test: Antibacterial activity against methicillin-resistant Staphylococcus aureus ATCC 33591 assessed as growth inhibition measured after 20 serial passages; type: functional, organism-based; how it was run: as §7
Staphylococcus aureus [19] = test: Antibacterial activity against methicillin-resistant Staphylococcus aureus ATCC 33591 assessed as induction of cytoplasmic membrane permeabilization at 10 uM measured for 10 mins by propidium iodide uptake assay; type: functional, organism-based; how it was run: as §6
Staphylococcus aureus [20] = test: Antibacterial activity against methicillin-resistant Staphylococcus aureus ATCC 33591 assessed as induction of membrane depolarization at 10 uM measured for 10 mins by DiSC3(5) dye-based spectrofluorometric analysis; type: functional, organism-based; how it was run: as §5
Enterococcus faecium [21] = test: Antibacterial activity against vancomycin-resistant VanA phenotype of Enterococcus faecium ATCC 51559 assessed as induction of membrane depolarization at 10 uM measured for 10 mins by DiSC3(5) dye-based spectrofluorometric analysis; type: functional, organism-based; how it was run: as §5
Staphylococcus aureus [22] = test: Bacteriostatic activity against methicillin-resistant Staphylococcus aureus ATCC 33591 measured over 24 hrs; type: functional, organism-based; how it was run: as §3
Staphylococcus aureus [23] = test: Ratio of MIC for methicillin-resistant Staphylococcus aureus ATCC 33591 measured after 52 serial passages to MIC for methicillin-resistant Staphylococcus aureus ATCC 33591; type: functional; how it was run: as §7

Row | Compound | MIC (Enterococcus faecium [1]) | MIC (Enterococcus faecium [2]) | MIC (Staphylococcus aureus [4]) | Activity (Staphylococcus aureus [5]) | Activity (Staphylococcus aureus [6]) | Activity (Enterococcus faecium [7]) | Activity (Staphylococcus aureus [8]) | Activity (Staphylococcus aureus [10]) | MIC (Staphylococcus aureus [12]) | Activity (Enterococcus faecium [13]) | Activity (Staphylococcus aureus [14]) | Activity (Enterococcus faecium [16]) | MIC (Staphylococcus aureus [17]) | Activity (Staphylococcus aureus [19]) | Activity (Staphylococcus aureus [20]) | Activity (Enterococcus faecium [21]) | further results
1 | CCCCCCCC[N+](C)(C)CCCNC(=O)[C@H]1NC(=O)[C@H]2NC(=O)[C@H](NC(=O)[C@@H]3NC(=O)[C@H](CC(N)=O)NC(=O)[C@H](NC(=O)[C@@H](CC(C)C)NC)[C@H](O)c4ccc(c(Cl)c4)Oc4cc3cc(c4O[C@@H]3O[C@H](CO)[C@@H](O)[C@H](O)[C@H]3O[C@H]3C[C@](C)(N)[C@H](O)[C@H](C)O3)Oc3ccc(cc3Cl)[C@H]2O)c2ccc(O)c(c2)-c2c(O)cc(O)cc21.O=C([O-])C(F)(F)F | 0.15 µM | 12.5 µM | 0.31 µM | Active | 43% | Active | Dose-dependent effect | Active | 0.4 µM | Dose-dependent effect | Dose-dependent effect | Active | 0.31 µM | – | – | – | log10cfu (Staphylococcus aureus [3]): 8; Activity (HeLa): Non-toxic; log10cfu (Staphylococcus aureus [9]): 3; Activity [11]: Non-toxic; Activity (Staphylococcus aureus [15]): Active
2 | CN[C@H](CC(C)C)C(=O)N[C@H]1C(=O)N[C@@H](CC(N)=O)C(=O)N[C@H]2C(=O)N[C@H]3C(=O)N[C@H](C(=O)N[C@H](C(=O)O)c4cc(O)cc(O)c4-c4cc3ccc4O)[C@H](O)c3ccc(c(Cl)c3)Oc3cc2cc(c3O[C@@H]2O[C@H](CO)[C@@H](O)[C@H](O)[C@H]2O[C@H]2C[C@](C)(N)[C@H](O)[C@H](C)O2)Oc2ccc(cc2Cl)[C@H]1O [VANCOMYCIN] | 0.6 µM | 750 µM | 0.63 µM | Active | 100% | – | – | Active | 13 µM | – | – | inactive | 0.63 µM | inactive | inactive | inactive | Activity (Staphylococcus aureus [18]): Active; Activity (Staphylococcus aureus [22]): Dose-dependent effect; Ratio (Staphylococcus aureus [23]): >20
3 | CCCCCCCCCCCCCCCCCC[N+](C)(C)CCCNC(=O)[C@H]1NC(=O)[C@H]2NC(=O)[C@H](NC(=O)[C@@H]3NC(=O)[C@H](CC(N)=O)NC(=O)[C@H](NC(=O)[C@@H](CC(C)C)NC)[C@H](O)c4ccc(c(Cl)c4)Oc4cc3cc(c4O[C@@H]3O[C@H](CO)[C@@H](O)[C@H](O)[C@H]3O[C@H]3C[C@](C)(N)[C@H](O)[C@H](C)O3)Oc3ccc(cc3Cl)[C@H]2O)c2ccc(O)c(c2)-c2c(O)cc(O)cc21.O=C([O-])C(F)(F)F | – | 1.9 µM | – | – | 99% | Active | Dose-dependent effect | – | 0.92 µM | Dose-dependent effect | Dose-dependent effect | Active | 5.03 µM | – | – | – | –
4 | CN[C@H](CC(C)C)C(=O)N[C@H]1C(=O)N[C@@H](CC(N)=O)C(=O)N[C@H]2C(=O)N[C@H]3C(=O)N[C@H](C(=O)N[C@H](C(=O)NCCCN(C)C)c4cc(O)cc(O)c4-c4cc3ccc4O)[C@H](O)c3ccc(c(Cl)c3)Oc3cc2cc(c3O[C@@H]2O[C@H](CO)[C@@H](O)[C@H](O)[C@H]2O[C@H]2C[C@](C)(N)[C@H](O)[C@H](C)O2)Oc2ccc(cc2Cl)[C@H]1O | 0.63 µM | > 100 µM | 0.61 µM | – | – | inactive | – | – | 1.47 µM | – | – | inactive | 0.62 µM | inactive | inactive | inactive | –
5 | CCCCCCCCCC[N+](C)(C)CCCNC(=O)[C@H]1NC(=O)[C@H]2NC(=O)[C@H](NC(=O)[C@@H]3NC(=O)[C@H](CC(N)=O)NC(=O)[C@H](NC(=O)[C@@H](CC(C)C)NC)[C@H](O)c4ccc(c(Cl)c4)Oc4cc3cc(c4O[C@@H]3O[C@H](CO)[C@@H](O)[C@H](O)[C@H]3O[C@H]3C[C@](C)(N)[C@H](O)[C@H](C)O3)Oc3ccc(cc3Cl)[C@H]2O)c2ccc(O)c(c2)-c2c(O)cc(O)cc21 | 0.2 µM | 3 µM | 0.31 µM | – | Active | Active | Dose-dependent effect | – | 0.3 µM | Dose-dependent effect | Dose-dependent effect | Active | 0.31 µM | – | – | – | –
